Activity calls are given as the source filed them. No cut-off for these calls is given here.
Legend:
Mus musculus [1] = assay: Antidiabetic activity in db/db mouse assessed as reduction in body weight gain at 75 mg/kg, po administered via gavage twice daily for 2 weeks and measured on day 14; type: functional, organism-based
Mus musculus [2] = assay: Antidiabetic activity in db/db mouse assessed as reduction in random blood glucose level at 75 mg/kg, po administered via gavage twice daily for 2 weeks and measured once a week; type: functional, organism-based
CYP3A4 = CYP3A4 (Homo sapiens, UniProt P08684); assay: Inhibition of CYP3A4 (unknown origin) assessed as percentage remaining activity at 10 uM; type: ADME; conditions: read-out: INH
In short: (§1)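 CYP isoforms 1A2, 2C9, 2C19, 2D6, 3A4: % remaining enzyme activity in presence of 10 uM compound.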

[3] = Stability in rat liver microsomes assessed as parent compound remaining at 30 mins; type: ADME, Microsome; conditions: read-out: Stability
In short: (§2)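 Compound incubated with liver microsomes (mouse, rat, dog, human) for 30 min; stability expressed as % of parent concentration remaining.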

[4] = biological target: T1, Peroxisome proliferator-activated receptor gamma (Homo sapiens, UniProt P37231); assay: Agonist activity at PPARgamma (unknown origin) assessed as receptor transactivation after 24 hrs by TK-PPRE-Luc expressing cells based luciferase reporter gene assay
T1 sequence (P37231 whole entry): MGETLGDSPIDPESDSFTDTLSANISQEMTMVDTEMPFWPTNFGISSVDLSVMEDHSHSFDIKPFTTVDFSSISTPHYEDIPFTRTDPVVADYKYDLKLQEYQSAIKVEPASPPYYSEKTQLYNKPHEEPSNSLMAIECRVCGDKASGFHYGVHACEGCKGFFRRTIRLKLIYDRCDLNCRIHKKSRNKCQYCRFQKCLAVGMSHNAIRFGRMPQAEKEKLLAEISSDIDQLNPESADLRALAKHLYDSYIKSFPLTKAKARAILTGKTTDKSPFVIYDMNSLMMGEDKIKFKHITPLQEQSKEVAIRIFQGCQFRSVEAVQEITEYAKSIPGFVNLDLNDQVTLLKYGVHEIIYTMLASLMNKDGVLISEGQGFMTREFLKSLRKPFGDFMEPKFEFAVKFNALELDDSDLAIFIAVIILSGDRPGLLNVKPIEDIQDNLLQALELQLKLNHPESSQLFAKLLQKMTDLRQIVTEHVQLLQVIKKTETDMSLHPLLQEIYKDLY
In short: (§3)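 Luciferase reporter gene assay in cells transfected with PPRE and luciferase genes; luciferase induction measured over a range of concentrations to derive EC50 and Amax; Amax expressed as a percentage relative to pioglitazone.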

[5] = biological target: T2, Peroxisome proliferator-activated receptor gamma (Mus musculus) (UniProt P37238); assay: Agonist activity at GAL4-tagged mouse PPARgamma LBD expressed in monkey CV1 cells assessed as receptor transactivation incubated for 24 hrs by luciferase reporter gene assay relative to telmisartan; type: cell-based
T2 sequence (whole entry): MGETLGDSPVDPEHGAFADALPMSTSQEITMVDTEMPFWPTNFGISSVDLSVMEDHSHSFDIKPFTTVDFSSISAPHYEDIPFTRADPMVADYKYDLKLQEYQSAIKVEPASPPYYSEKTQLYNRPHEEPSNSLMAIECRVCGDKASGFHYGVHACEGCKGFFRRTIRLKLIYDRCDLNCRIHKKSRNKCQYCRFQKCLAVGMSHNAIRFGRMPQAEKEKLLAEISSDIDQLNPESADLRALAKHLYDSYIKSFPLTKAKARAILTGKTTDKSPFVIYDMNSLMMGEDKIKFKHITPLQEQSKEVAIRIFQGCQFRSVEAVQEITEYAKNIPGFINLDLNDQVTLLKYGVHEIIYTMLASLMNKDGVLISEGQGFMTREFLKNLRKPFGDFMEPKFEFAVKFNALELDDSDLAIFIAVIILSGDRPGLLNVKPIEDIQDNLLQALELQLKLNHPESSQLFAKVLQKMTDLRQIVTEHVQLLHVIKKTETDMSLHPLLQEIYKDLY

[6] = biological target: T2, Peroxisome proliferator-activated receptor gamma (Mus musculus); assay: Agonist activity at PPARgamma in mouse 3T3-L1 cells assessed as increase in CD36 RNA expression at 10 uM by qRT-PCR analysis; type: cell-based
[7] = Stability in human liver microsomes assessed as parent compound remaining at 30 mins; type: ADME, Microsome; conditions: read-out: Stability; in short: as §2
[8] = Tmax in mouse at 10 mg/kg, po; type: ADME, organism-based; conditions: in vivo
[9] = Stability in mouse liver microsomes assessed as parent compound remaining at 30 mins; type: ADME, Microsome; conditions: read-out: Stability; in short: as §2
CYP2C19 = CYP2C19 (Homo sapiens, UniProt P33261); assay: Inhibition of CYP2C19 (unknown origin) assessed as percentage remaining activity at 10 uM; type: ADME; conditions: read-out: INH; in short: as §1
[10] = Cmax in mouse at 10 mg/kg, po; type: ADME, organism-based; parameters: dose 10 mg/kg, route oral; conditions: in vivo
CYP2C9 = CYP2C9 (Homo sapiens, UniProt P11712); assay: Inhibition of CYP2C9 (unknown origin) assessed as enzyme remaining activity at 10 uM; type: ADME; conditions: read-out: INH; in short: as §1
[11] = biological target: T2, Peroxisome proliferator-activated receptor gamma (Mus musculus); assay: Agonist activity at PPARgamma in mouse 3T3-L1 cells assessed as increase in AP2 RNA expression at 10 uM by qRT-PCR analysis; type: cell-based
[12] = biological target: T2, Peroxisome proliferator-activated receptor gamma (Mus musculus); assay: Agonist activity at PPARgamma in mouse 3T3-L1 cells accessed as increase in insulin stimulated 2-deoxy-D-glucose uptake at 10 uM pre-incubated for 20 mins followed by 2-deoxy-D-glucose addition and measured after 20 to 40 mins by glucose uptake assay; type: cell-based
[13] = Half life in rat at 10 mg/kg, po; type: ADME, organism-based; conditions: in vivo
[14] = Cmax in rat at 10 mg/kg, po; type: ADME, organism-based; parameters: dose 10 mg/kg, route oral; conditions: in vivo
[15] = Stability in dog liver microsomes assessed as parent compound remaining at 30 mins; type: ADME, Canis lupus familiaris, Microsome; conditions: read-out: Stability; in short: as §2
[16] = AUClast in rat at 10 mg/kg, po; type: ADME, organism-based; parameters: dose 10 mg/kg, time 0 - last, route oral; conditions: in vivo
[17] = Tmax in rat at 10 mg/kg, po; type: ADME, organism-based; conditions: in vivo
[18] = biological target: T3, Peroxisome proliferator-activated receptor gamma (Homo sapiens) (UniProt P37231); assay: Agonist activity at PPARgamma (unknown origin) assessed as receptor transactivation after 24 hrs by TK-PPRE-Luc expressing cells based luciferase reporter gene assay relative to pioglitazone; in short: as §3
T3 sequence (whole entry): T1 sequence (P37231 whole entry)

hERG (KCNH2) = hERG (KCNH2) (Homo sapiens, UniProt Q12809); assay: Inhibition of human ERG at 10 uM
In short: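 hERG: % inhibition measured at 10 µM.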

3T3-L1 = assay: Induction of preadipocyte differentiation in mouse 3T3L1 cells grown in insulin medium assessed as conversion to matured adipocytes measured after 6 days by oil red O staining based phase contrast microscopy; type: functional, cell-based
CYP2D6 = CYP2D6 (Homo sapiens, UniProt P10635); assay: Inhibition of CYP2D6 (unknown origin) assessed as percentage remaining activity at 10 uM; type: ADME; conditions: read-out: INH; in short: as §1
Mus musculus [19] = assay: Antidiabetic activity in db/db mouse assessed as reduction in blood glucose level at 75 mg/kg, po administered twice daily for 2 weeks and measured on day 14 by OGTT method; type: functional, organism-based
[20] = Toxicity in db/db mouse assessed as reduction in food intake at 75 mg/kg, po administered via gavage twice daily and measured on day 7; type: organism-based; conditions: in vivo
[21] = Half life in mouse at 10 mg/kg, po; type: ADME, organism-based; conditions: in vivo
[22] = AUClast in mouse at 10 mg/kg, po; type: ADME, organism-based; parameters: dose 10 mg/kg, route oral, time 0 - last; conditions: in vivo
CYP1A2 = biological target: T4, CYP1A2 (Homo sapiens, UniProt P05177); assay: Inhibition of CYP1A2 (unknown origin) assessed as enzyme remaining activity at 10 uM; type: ADME; conditions: read-out: INH; in short: as §1
T4 sequence (P05177 whole entry): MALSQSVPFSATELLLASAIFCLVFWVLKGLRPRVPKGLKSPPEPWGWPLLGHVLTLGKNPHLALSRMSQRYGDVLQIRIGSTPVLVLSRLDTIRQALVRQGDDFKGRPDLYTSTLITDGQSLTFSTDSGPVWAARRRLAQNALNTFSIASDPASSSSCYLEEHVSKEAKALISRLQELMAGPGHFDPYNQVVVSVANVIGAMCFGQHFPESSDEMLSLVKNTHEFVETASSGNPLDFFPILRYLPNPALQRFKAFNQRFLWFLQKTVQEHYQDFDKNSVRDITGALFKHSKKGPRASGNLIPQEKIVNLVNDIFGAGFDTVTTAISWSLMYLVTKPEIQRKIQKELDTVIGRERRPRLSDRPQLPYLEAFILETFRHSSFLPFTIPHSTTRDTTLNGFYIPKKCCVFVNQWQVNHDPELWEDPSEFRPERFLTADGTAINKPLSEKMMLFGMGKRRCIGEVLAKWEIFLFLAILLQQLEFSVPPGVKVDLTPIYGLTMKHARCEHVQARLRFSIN

Sequence of CYP2D6 (P10635 whole entry): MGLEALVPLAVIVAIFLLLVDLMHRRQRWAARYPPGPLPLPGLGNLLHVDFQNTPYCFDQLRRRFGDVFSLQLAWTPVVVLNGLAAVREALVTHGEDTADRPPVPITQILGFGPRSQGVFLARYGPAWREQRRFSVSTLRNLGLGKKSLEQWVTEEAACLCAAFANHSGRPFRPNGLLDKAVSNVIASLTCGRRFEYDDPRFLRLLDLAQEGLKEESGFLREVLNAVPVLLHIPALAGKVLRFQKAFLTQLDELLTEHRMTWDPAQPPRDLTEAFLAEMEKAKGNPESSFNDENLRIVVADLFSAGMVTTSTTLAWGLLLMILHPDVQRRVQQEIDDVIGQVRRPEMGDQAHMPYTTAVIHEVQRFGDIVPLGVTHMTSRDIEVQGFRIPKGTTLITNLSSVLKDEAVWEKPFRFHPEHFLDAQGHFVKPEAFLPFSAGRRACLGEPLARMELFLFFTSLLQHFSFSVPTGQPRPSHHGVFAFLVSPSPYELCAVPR
Sequence of CYP2C19 (P33261 whole entry): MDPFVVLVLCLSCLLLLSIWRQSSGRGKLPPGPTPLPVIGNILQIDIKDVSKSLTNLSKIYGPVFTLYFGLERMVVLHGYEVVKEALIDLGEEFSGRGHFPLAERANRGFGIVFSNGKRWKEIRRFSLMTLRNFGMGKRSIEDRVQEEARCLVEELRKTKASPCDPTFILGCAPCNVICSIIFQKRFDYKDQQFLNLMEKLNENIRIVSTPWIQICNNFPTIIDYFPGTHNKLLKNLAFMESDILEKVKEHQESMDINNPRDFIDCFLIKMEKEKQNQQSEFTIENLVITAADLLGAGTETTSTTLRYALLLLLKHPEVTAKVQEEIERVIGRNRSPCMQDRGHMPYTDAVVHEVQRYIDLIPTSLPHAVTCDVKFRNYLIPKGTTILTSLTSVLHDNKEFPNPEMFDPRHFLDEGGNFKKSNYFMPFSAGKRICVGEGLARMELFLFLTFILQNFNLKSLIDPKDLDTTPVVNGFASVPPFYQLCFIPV
Sequence of CYP2C9 (P11712 whole entry): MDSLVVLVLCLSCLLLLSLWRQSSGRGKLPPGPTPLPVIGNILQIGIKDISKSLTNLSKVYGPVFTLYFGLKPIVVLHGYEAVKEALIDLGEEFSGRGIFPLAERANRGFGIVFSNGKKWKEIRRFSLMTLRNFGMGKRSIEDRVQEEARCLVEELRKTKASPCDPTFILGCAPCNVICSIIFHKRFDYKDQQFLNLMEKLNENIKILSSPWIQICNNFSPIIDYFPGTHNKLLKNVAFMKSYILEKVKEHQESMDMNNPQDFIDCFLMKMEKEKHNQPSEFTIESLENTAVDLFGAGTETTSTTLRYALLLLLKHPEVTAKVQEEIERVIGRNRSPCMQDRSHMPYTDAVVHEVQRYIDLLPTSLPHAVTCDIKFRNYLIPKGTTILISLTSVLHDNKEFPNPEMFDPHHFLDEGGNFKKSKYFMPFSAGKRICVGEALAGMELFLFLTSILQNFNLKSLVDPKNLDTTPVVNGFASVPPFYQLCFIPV
Sequence of CYP3A4 (P08684 whole entry, canonical isoform): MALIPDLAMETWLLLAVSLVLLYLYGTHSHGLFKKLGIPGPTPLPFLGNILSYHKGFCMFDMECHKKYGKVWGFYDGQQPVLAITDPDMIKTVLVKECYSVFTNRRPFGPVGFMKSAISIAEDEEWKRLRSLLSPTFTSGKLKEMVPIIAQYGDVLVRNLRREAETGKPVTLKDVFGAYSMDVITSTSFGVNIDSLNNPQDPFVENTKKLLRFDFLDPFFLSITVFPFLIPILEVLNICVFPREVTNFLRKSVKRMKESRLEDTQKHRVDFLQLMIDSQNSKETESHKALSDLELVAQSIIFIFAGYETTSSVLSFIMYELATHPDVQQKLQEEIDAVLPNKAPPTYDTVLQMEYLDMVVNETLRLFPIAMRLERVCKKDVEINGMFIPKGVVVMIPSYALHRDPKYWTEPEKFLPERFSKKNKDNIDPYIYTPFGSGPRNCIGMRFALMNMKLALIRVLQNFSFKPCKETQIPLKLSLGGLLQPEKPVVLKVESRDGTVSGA
Sequence of hERG (KCNH2) (Q12809 whole entry): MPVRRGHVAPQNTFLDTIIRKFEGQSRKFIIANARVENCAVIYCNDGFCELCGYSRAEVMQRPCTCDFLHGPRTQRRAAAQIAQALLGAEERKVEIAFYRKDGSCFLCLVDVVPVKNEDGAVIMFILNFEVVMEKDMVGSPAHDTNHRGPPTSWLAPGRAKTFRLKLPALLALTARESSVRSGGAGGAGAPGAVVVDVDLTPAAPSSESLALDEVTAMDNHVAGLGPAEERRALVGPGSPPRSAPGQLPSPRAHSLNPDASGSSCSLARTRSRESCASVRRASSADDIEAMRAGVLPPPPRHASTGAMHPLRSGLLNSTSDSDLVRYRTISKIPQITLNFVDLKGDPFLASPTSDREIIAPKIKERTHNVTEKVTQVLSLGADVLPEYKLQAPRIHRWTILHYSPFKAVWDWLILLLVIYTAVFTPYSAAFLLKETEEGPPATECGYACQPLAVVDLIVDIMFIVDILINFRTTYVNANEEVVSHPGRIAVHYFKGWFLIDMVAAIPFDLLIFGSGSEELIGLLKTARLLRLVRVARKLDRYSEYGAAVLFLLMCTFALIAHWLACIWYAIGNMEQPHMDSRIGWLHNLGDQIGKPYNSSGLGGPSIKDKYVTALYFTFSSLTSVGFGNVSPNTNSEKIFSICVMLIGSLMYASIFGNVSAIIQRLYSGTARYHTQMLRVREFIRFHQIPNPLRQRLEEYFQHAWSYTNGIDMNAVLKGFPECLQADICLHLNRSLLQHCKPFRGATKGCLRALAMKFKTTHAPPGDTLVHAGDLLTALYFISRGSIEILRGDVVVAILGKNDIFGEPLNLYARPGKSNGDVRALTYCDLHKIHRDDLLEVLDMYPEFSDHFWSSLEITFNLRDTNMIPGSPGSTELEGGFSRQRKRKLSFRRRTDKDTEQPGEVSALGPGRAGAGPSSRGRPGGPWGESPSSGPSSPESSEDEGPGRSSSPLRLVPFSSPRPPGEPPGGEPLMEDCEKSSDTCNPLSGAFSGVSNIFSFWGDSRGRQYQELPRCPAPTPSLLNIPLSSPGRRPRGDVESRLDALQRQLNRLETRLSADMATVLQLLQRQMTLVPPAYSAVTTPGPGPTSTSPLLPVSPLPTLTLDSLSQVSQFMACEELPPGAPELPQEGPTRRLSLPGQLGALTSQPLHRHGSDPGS

CCCCc1nc(C)c(Cc2nc(C(C)(C)C)no2)c(=O)n1Cc1ccc(-c2ccccc2-c2noc(=O)[nH]2)cc1
Activity (Mus musculus [1]): inactive | Activity (Mus musculus [2]): Active | activity at 10 µM (CYP3A4): 64% | remaining at 0.5 h [3]: 12% | EC50 [4]: 280 nM | %max [5]: 331% | Activity [6]: Active | remaining at 0.5 h [7]: 17% | Tmax [8]: 19.8 min | remaining at 0.5 h [9]: 11% | activity at 10 µM (CYP2C19): 84% | Cmax [10]: 949 ng/mL | activity at 10 µM (CYP2C9): 57% | Activity [11]: Active | Activity [12]: Active | half-life [13]: 107 min | Cmax [14]: 1320 ng/mL | remaining at 0.5 h [15]: 11% | AUC(0-t) [16]: 889 ng·h/mL | Tmax [17]: 18 min | %max [18]: 98% | inhibition at 10 µM (hERG (KCNH2)): 8.3% | Activity (3T3-L1): Dose-dependent effect | activity at 10 µM (CYP2D6): 93% | Activity (Mus musculus [19]): Active | Activity [20]: Toxic | half-life [21]: 70.8 min | AUC(0-t) [22]: 584 ng·h/mL | activity at 10 µM (CYP1A2): 88%

— ChEMBL document CHEMBL4433251, “Discovery of BR102375, a new class of non-TZD PPARγ full agonist for the treatment of type 2 diabetes” (Bioorg Med Chem Lett, 2019)
